A selection: hits, their analogues and other compounds. The true share with any hit is near 2.4%.
DNMT1 inh: inhibitors of human DNMT1; DNMT1 molecular beacon, Hinp1I cleavage, fluorescence; inhibition (reported as % activation of signal), % at 10 µM; hit rate 0.83% among 360,000; AID 588458; in the data active = inhibition above about 50%
SUMO1 PPI mod: modulators of human SUMO1-mediated protein-protein interactions | SUMO1 binding to a labelled peptide, TR-FRET, 1 h | hit rate 0.33% among 360,000 | inhibition, % at 20 µM | P63165; in the data active = inhibition above about 37%
Target sequence (P63165 whole entry, looked up): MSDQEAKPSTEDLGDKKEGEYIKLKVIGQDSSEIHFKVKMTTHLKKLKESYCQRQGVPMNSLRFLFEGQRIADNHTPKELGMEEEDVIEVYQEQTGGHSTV
LMPTP inh: blocks human LMPTP phosphatase; P24666; recombinant LMPTP-A, OMFP fluorogenic substrate, fluorescence intensity; inhibition, % at 20 µM; hit rate 0.22% among 360,000; AID 651560;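 active = compounds that cut the enzyme signal by at least half of the control window in the single-dose screen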;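 also: plate controls were DMSO wells with enzyme plus substrate for no effect and substrate without enzyme for full effect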
Target sequence (P24666 whole entry, looked up): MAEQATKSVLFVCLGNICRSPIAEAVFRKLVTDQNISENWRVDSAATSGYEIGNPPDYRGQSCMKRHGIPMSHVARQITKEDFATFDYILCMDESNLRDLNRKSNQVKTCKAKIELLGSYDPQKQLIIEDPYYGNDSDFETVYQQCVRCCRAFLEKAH
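material = LMPTP-A | quantity = 0.625 nM enzyme | reagent = OMFP substrate, 400 µM final | buffer or medium = Bis-Tris pH 6.0, DTT, detergent | detection = endpoint fluorescence intensity from OMFP dephosphorylation | dosing = single 20 µM dose | read-out basis = % inhibition relative to no-enzyme and uninhibited control wells | control set = no-enzyme and uninhibited controls | timing = 50 min at room temperature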
Scp1 inh: blocks human Scp-1 phosphatase activity; Q9GZU7; hit rate 0.88% among 340,000; AID 493091; inhibition, % at 20 µM; Recombinant Scp1, phosphopeptide, malachite green phosphate absorbance;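 active = inhibition above about 50% at 20 µM, limit read from the data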;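 also: plate controls were DMSO wells with enzyme for no effect and wells lacking enzyme for full effect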
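Test system: SCP-1 catalytic domain; Buffer or medium: Acidic Tris acetate buffer with magnesium and detergent; Also added: Phosphorylated 17-residue peptide substrate; Compound: single 20 µM dose, 1% DMSO; Schedule: enzyme reaction 45 min at room temperature, colour 5 min, stabilisation 30 min; Signal: Phosphate-binding colour reagent, absorbance read at 630 nm.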
NadD block: inhibitors of Staphylococcus aureus NadD; purified NadD enzyme, colorimetric absorbance read-out; inhibition, % at 20 µM; hit rate 0.78% among 360,000; in the data active = inhibition above about 26%
STEP block: blocks human striatal-enriched tyrosine phosphatase. inhibition, % at 20 µM. P54829. hit rate 0.25% among 360,000. recombinant STEP, OMFP fluorogenic substrate, fluorescence. AID 588621;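 active = inhibition at 20 µM, scaled per plate between control wells, above about 37%, limit read from the data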;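 also: 0% = DMSO with enzyme and substrate and 100% = substrate only without enzyme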
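Measure: Control-normalized % inhibition with plate pattern correction | Test system: STEP phosphatase, cell-free reaction | Medium: pH 6.0 Bis-Tris with DTT and Tween 20 | Technique: Fluorescence, 480/540 nm | Times: Reaction 20 min, ambient temperature | Doses: Single compound dose of 20 µM, 1% DMSO final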
Active calls of the source: *; / = not tested or not shown.

SMILES	DNMT1 inh	SUMO1 PPI mod	LMPTP inh	Scp1 inh	NadD block	STEP block
CCN(CC)Cc1cc(Nc2c3ccccc3nc3c4ccccc4n(C)c23)cc(CN(CC)CC)c1O	20	-47	77*	-8	-2	3
O=C1NC(=S)S/C1=C\C=C\c1ccc([N+](=O)[O-])o1	91*	97*	82*	87*	24	66*
N#C/C(=C\C=C\c1ccccc1)c1nc(-c2ccc3c(c2)OCO3)cs1	4	-11	2	-8	8	-8
Cc1c(C(=O)Nc2nc(-c3ccccn3)cs2)oc2ccccc12	-9	7	4	10	29	77*
COc1ccc(CN2C(=O)C(CC(=O)NC3CCCCC3)CC(C(=O)N(C)C)=C2C)cc1 (stereo not given)	1	-3	-1	/	2	-1
Cc1ccc2nc(-c3ccc4c(c3)NC(=O)CO4)cn2c1	14	-2	73*	-15	-1	-2
COc1ccc(OCC(O)CN2CCNCC2)cc1 (stereo not given)	-1	-3	-3	-5	3	-1
CCCCC(=O)Nc1ccc(NC(=O)C2CC2)nc1	5	57*	-1	-4	-4	-2
O=C1C=CC2=C3c4cc(O)c(O)cc4CC3(O)COC2=C1O (stereo not given)	91*	58*	67*	42	48*	11
O=C(NC(=S)NCCC1=CCCCC1)c1ccccc1Br	-10	4	4	67*	7	-3
CC1=C(C#N)c2nc(N)c(C#N)c(C)c2/C1=C\c1ccc(OCC(=O)O)c(Cl)c1	-1	37*	32	3	4	1
Cc1sc(NC(=O)CN(Cc2ccc(F)cc2)C(=O)C(C)(C)C)c(C(N)=O)c1C	-4	1	0	-13	-1	-2
Cc1nc(NC(=O)c2ccccc2)sc1-c1csc(NCc2ccco2)n1	-22	15	1	2	47*	2
C#CCN1C(=O)S/C(=C\c2ccc(-c3ccc(C(=O)O)cc3C)o2)C1=O	79*	19	22	62*	9	0
COc1ccc(NC(=O)c2cccc3c2C(=O)c2ccc(-c4ccc(F)cc4OCc4ccccc4)cc2S3(=O)=O)cc1	40	-1	3	2	30*	4
CC(c1ccccn1)N(C)C(=O)c1ccc2nc(Cc3ccccc3F)oc2c1 (stereo not given)	0	-4	0	-7	2	2
COCCNC(=O)C1=C(N)C(C(=O)Nc2ccc(C)c(S(=O)(=O)N3CCCCC3)c2)SC1=Nc1ccc(C)cc1C (stereo not given)	-23	-3	4	5	50*	1
Nc1nc(NCCCN2CCOCC2)nc(Nc2ccccc2F)c1[N+](=O)[O-]	8	-20	0	-4	-6	-1
COc1cccc(OC)c1C(=O)Nc1sc2c(c1C(N)=O)CCN(Cc1ccccc1)C2	-7	-4	-1	-9	1	1
Cc1ccccc1CNC1CCCCC1	1	-1	-1	-2	1	-1
CCCCNc1nnc(SCC(=O)c2c[nH]c3ccccc23)s1	-21	6	1	0	5	1
Clc1cccc(Cl)c1Cn1cnc(=NCc2ccco2)c2[nH]cnc21	1	2	84*	6	-7	4
C/C=C(/C)C(=O)Nc1cccc(C2=NOC3(C2)C[C@H](C(N)=O)N(C(=O)c2ccc(Cl)cc2)C3)c1 (stereo not given in full)	-6	4	2	-6	-1	-1
COc1ccc(C2N=C(N)N=C(N)N2c2ccccc2OC)cc1OC (stereo not given)	4	-4	-1	-4	-5	-1
CCCCCC(=O)N1CC2(CC(c3cccc(NC(=O)COc4ccc(Cl)cc4)c3)=NO2)C[C@@H]1C(N)=O (stereo not given in full)	-3	-4	1	0	7	2
c1ccc(-c2nc(NC3CCCC3)c3ccccc3n2)cc1	1	1	62*	-1	-6	-4
Cc1ccc(C2OC(=O)C=C2c2ccccc2)cc1 (stereo not given)	1	3	-1	-11	-3	1
CCOC(=O)c1ccc2c(c1)nc(-c1ccc(F)cc1)c1nccn12	18	48*	-1	-1	-3	-1
CC(=O)C1=C(O)C(=O)N(c2ccc(O)cc2)C1c1cccc([N+](=O)[O-])c1 (stereo not given)	7	-12	-1	-1	-1	-4

Compound activity: PubChem, Sanford-Burnham Center for Chemical Genomics
